Data taken from ChEMBL document CHEMBL2412955, “Synthesis and antibacterial activities of N-substituted-glycinyl 1H-1,2,3-triazolyl oxazolidinones” (2013).
Values after ≈ are worked out from the molar mass of the structure shown.

How the values were obtained:
Assay type in all cases: functional
[1] = test system: Staphylococcus aureus; assay: Antibacterial activity against Staphylococcus aureus ATCC 25923 after 18 hrs by […] in presence of human plasma; settings: ATCC 25923, Plasma
Procedure, shortened: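 To gauge plasma protein binding and/or plasma instability, MIC was determined in Mueller-Hinton broth containing 50% human plasma. Linezolid served as a reference agent. Ratio compares this MIC with the MIC obtained without plasma.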

[2] = test system: Staphylococcus aureus; assay: Antibacterial activity against Staphylococcus aureus ATCC 25923 after 18 hrs by NCCLS agar dilution method; settings: ATCC 25923, 18 h
Procedure, shortened: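 Plain Mueller-Hinton agar, agar dilution per NCCLS, concentrations 0.12–64 µg/ml. Test agents in 80% DMSO in water, linezolid in 40% water in ethanol, vancomycin in water. Final inoculum 10^7 CFU/ml, 35 °C for 18 h. MIC = lowest concentration inhibiting visible growth.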

[3] = test system: Moraxella catarrhalis; assay: Antibacterial activity against Moraxella catarrhalis ATCC 8176 after 18 hrs by NCCLS agar dilution method; settings: ATCC 8176, 18 h
Procedure, shortened: (§1)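 NCCLS agar dilution on Mueller-Hinton agar with 5% sheep blood added to support growth. Drug dilutions 0.12–64 µg/ml. Test agents in 80% DMSO in water, linezolid in 40% water in ethanol. Final inoculum 10^7 CFU/ml, 18 h at 35 °C. MIC read as the lowest concentration with no visible growth.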

[4] = test system: Streptococcus pneumoniae; assay: Antibacterial activity against penicillin-resistant Streptococcus pneumoniae after 18 hrs by NCCLS agar dilution method
Procedure, shortened: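 Agar dilution was run on Mueller-Hinton agar supplemented with 5% sheep blood, with drug dilutions from 0.12 to 64 µg/ml. Test compounds were dissolved in 80% DMSO in water. Final inoculum was 10^7 CFU/ml, incubated at 35 °C for 18 h. MIC was the lowest concentration preventing visible growth.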

[5] = test system: Haemophilus influenzae; assay: Antibacterial activity against Haemophilus influenzae ATCC 49247 after 18 hrs by NCCLS agar dilution method; settings: ATCC 49247, 18 h; procedure, shortened: as §1
[6] = test system: Escherichia coli; assay: Antibacterial activity against Escherichia coli ATCC 25922 after 18 hrs by NCCLS agar dilution method; settings: ATCC 25922, 18 h
Procedure, shortened: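 Agar dilution per NCCLS on Mueller-Hinton agar, drug dilutions 0.12–64 µg/ml. Linezolid dissolved in 40% water in ethanol, vancomycin in water, test agents in 80% DMSO in water. Inoculum 10^7 CFU/ml (final), incubated 35 °C for 18 h. MIC is the lowest concentration preventing visible growth.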

[7] = test system: Enterococcus; assay: Antibacterial activity against vancomycin-resistant Enterococcus after 18 hrs by NCCLS agar dilution method
Procedure, shortened: (§2)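 Clinical isolates were tested by agar dilution on Mueller-Hinton agar with drug dilutions from 0.12 to 64 µg/ml. Test compounds were dissolved in 80% DMSO in water. Final inoculum was 10^7 CFU/ml, incubated at 35 °C for 18 h. MIC was the lowest concentration inhibiting visible growth.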

[8] = test system: Enterococcus; assay: Antibacterial activity against vancomycin-susceptible Enterococcus after 18 hrs by NCCLS agar dilution method; procedure, shortened: as §2
[9] = test system: Staphylococcus; assay: Antibacterial activity against methicillin-susceptible coagulase-negative Staphylococcus after 18 hrs by NCCLS agar dilution method; procedure, shortened: as §2
[10] = test system: Staphylococcus; assay: Antibacterial activity against methicillin-resistant coagulase-negative Staphylococcus after 18 hrs by NCCLS agar dilution method; procedure, shortened: as §2
[11] = test system: Staphylococcus aureus; assay: Antibacterial activity against methicillin-susceptible Staphylococcus aureus after 18 hrs by NCCLS agar dilution method; procedure, shortened: as §2
[12] = test system: Staphylococcus aureus; assay: Antibacterial activity against methicillin-resistant Staphylococcus aureus after 18 hrs by NCCLS agar dilution method; procedure, shortened: as §2

| SMILES | MIC [1] [µg/mL] | MIC [2] [µg/mL] | MIC [3] [µg/mL] | MIC [4] [µg/mL] | MIC [5] [µg/mL] | MIC [6] [µg/mL] | MIC [7] [µg/mL] | MIC [8] [µg/mL] | MIC [9] [µg/mL] | MIC [10] [µg/mL] | MIC [11] [µg/mL] | MIC [12] [µg/mL] |
| --- | --- | --- | --- | --- | --- | --- | --- | --- | --- | --- | --- | --- |
| Cc1cn(C[C@H]2CN(c3ccc(N4CCN(C(=O)CNC(=O)C(Cl)Cl)CC4)c(F)c3)C(=O)O2)nn1 | 16 | 8 (≈ 15.1 µM) | 16 (≈ 30.3 µM) | 2 (≈ 3.79 µM) | > 32 | > 64 | 4 (≈ 7.57 µM) | 4 (≈ 7.57 µM) | 4 (≈ 7.57 µM) | 4 (≈ 7.57 µM) | 4 (≈ 7.57 µM) | 4 (≈ 7.57 µM) |
| Cc1cn(C[C@H]2CN(c3ccc(N4CCN(C(=O)CNC(=O)C5CCCO5)CC4)c(F)c3)C(=O)O2)nn1 (stereo partly specified) | 32 | 32 (≈ 62.1 µM) | 32 (≈ 62.1 µM) | 0.5 (≈ 0.97 µM) | 32 (≈ 62.1 µM) | > 64 | 16 (≈ 31 µM) | 16 (≈ 31 µM) | 16 (≈ 31 µM) | 16 (≈ 31 µM) | 16 (≈ 31 µM) | 16 (≈ 31 µM) |
| O=C(CNS(=O)(=O)c1cccs1)N1CCN(c2ccc(N3C[C@H](Cn4ccnn4)OC3=O)cc2F)CC1 | 32 | 4 (≈ 7.28 µM) | 32 (≈ 58.2 µM) | 1 (≈ 1.82 µM) | ≥ 64 | > 64 | 2 (≈ 3.64 µM) | 2 (≈ 3.64 µM) | 2 (≈ 3.64 µM) | 2 (≈ 3.64 µM) | 2 (≈ 3.64 µM) | 2 (≈ 3.64 µM) |
| CC(=O)NCC(=O)N1CCN(c2ccc(N3C[C@H](Cn4ccnn4)OC3=O)cc2F)CC1 | 8 | 4 (≈ 8.98 µM) | 32 (≈ 71.8 µM) | 1 (≈ 2.24 µM) | 64 (≈ 144 µM) | > 64 | 2 (≈ 4.49 µM) | 2 (≈ 4.49 µM) | 2 (≈ 4.49 µM) | 2 (≈ 4.49 µM) | 2 (≈ 4.49 µM) | 4 (≈ 8.98 µM) |
| Cc1cn(C[C@H]2CN(c3ccc(N4CCN(C(=O)CNS(=O)(=O)c5cccs5)CC4)c(F)c3)C(=O)O2)nn1 | 32 | 16 (≈ 28.4 µM) | 32 (≈ 56.8 µM) | 2 (≈ 3.55 µM) | 64 (≈ 114 µM) | > 64 | 8 (≈ 14.2 µM) | 8 (≈ 14.2 µM) | 8 (≈ 14.2 µM) | 8 (≈ 14.2 µM) | 8 (≈ 14.2 µM) | 8 (≈ 14.2 µM) |
| O=C(NCC(=O)N1CCN(c2ccc(N3C[C@H](Cn4ccnn4)OC3=O)cc2F)CC1)c1ccccc1 | > 64 | 1 (≈ 1.97 µM) | 32 (≈ 63.1 µM) | 1 (≈ 1.97 µM) | 32 (≈ 63.1 µM) | > 64 | 0.5 (≈ 0.985 µM) | 1 (≈ 1.97 µM) | 0.5 (≈ 0.985 µM) | 0.5 (≈ 0.985 µM) | 0.5 (≈ 0.985 µM) | 0.5 (≈ 0.985 µM) |
| O=C(NCC(=O)N1CCN(c2ccc(N3C[C@H](Cn4ccnn4)OC3=O)cc2F)CC1)C1CCCO1 (stereo partly specified) | 16 | 8 (≈ 16 µM) | 16 (≈ 31.9 µM) | 1 (≈ 1.99 µM) | 32 (≈ 63.8 µM) | > 64 | 8 (≈ 16 µM) | 4 (≈ 7.98 µM) | 4 (≈ 7.98 µM) | 4 (≈ 7.98 µM) | 4 (≈ 7.98 µM) | 4 (≈ 7.98 µM) |
| CC(=O)NCC(=O)N1CCN(c2ccc(N3C[C@H](Cn4cc(C)nn4)OC3=O)cc2F)CC1 | 8 | 4 (≈ 8.71 µM) | 16 (≈ 34.8 µM) | 1 (≈ 2.18 µM) | 32 (≈ 69.6 µM) | > 64 | 4 (≈ 8.71 µM) | 2 (≈ 4.35 µM) | 2 (≈ 4.35 µM) | 2 (≈ 4.35 µM) | 2 (≈ 4.35 µM) | 2 (≈ 4.35 µM) |
| Cc1cn(C[C@H]2CN(c3ccc(N4CCN(C(=O)CNC(=O)OC(C)(C)C)CC4)c(F)c3)C(=O)O2)nn1 | 16 | 4 (≈ 7.73 µM) | 16 (≈ 30.9 µM) | 4 (≈ 7.73 µM) | ≥ 64 | > 64 | 8 (≈ 15.5 µM) | 4 (≈ 7.73 µM) | 4 (≈ 7.73 µM) | 4 (≈ 7.73 µM) | 4 (≈ 7.73 µM) | 8 (≈ 15.5 µM) |
| CCOC(=O)CC(=O)NCC(=O)N1CCN(c2ccc(N3C[C@H](Cn4cc(C)nn4)OC3=O)cc2F)CC1 | 16 | 8 (≈ 15.1 µM) | > 64 | 4 (≈ 7.53 µM) | > 64 | > 64 | 4 (≈ 7.53 µM) | 4 (≈ 7.53 µM) | 4 (≈ 7.53 µM) | 4 (≈ 7.53 µM) | 4 (≈ 7.53 µM) | 4 (≈ 7.53 µM) |
| CCOC(=O)CC(=O)NCC(=O)N1CCN(c2ccc(N3C[C@H](Cn4ccnn4)OC3=O)cc2F)CC1 | 16 | 8 (≈ 15.5 µM) | 32 (≈ 61.8 µM) | 2 (≈ 3.86 µM) | 64 (≈ 124 µM) | > 64 | 8 (≈ 15.5 µM) | 4 (≈ 7.73 µM) | 4 (≈ 7.73 µM) | 4 (≈ 7.73 µM) | 4 (≈ 7.73 µM) | 4 (≈ 7.73 µM) |
| O=C(NCC(=O)N1CCN(c2ccc(N3C[C@H](Cn4ccnn4)OC3=O)cc2F)CC1)c1ccco1 | 2 | 2 (≈ 4.02 µM) | 16 (≈ 32.2 µM) | 0.25 (≈ 0.503 µM) | 16 (≈ 32.2 µM) | > 64 | 1 (≈ 2.01 µM) | 1 (≈ 2.01 µM) | 1 (≈ 2.01 µM) | 1 (≈ 2.01 µM) | 1 (≈ 2.01 µM) | 1 (≈ 2.01 µM) |
| Cc1cn(C[C@H]2CN(c3ccc(N4CCN(C(=O)CNC(=O)C(F)(F)F)CC4)c(F)c3)C(=O)O2)nn1 | 16 | 8 (≈ 15.6 µM) | 16 (≈ 31.2 µM) | 1 (≈ 1.95 µM) | 32 (≈ 62.3 µM) | > 64 | 4 (≈ 7.79 µM) | 4 (≈ 7.79 µM) | 4 (≈ 7.79 µM) | 4 (≈ 7.79 µM) | 4 (≈ 7.79 µM) | 4 (≈ 7.79 µM) |
